# Assay results from different studies.
# Protocols differ between the studies behind these lines.
# Organism: Staphylococcus aureus
# Observed: microbial killing
SMILES,technique,strain,time,setting,MBC
CCCCCCCCCCCCCCCC#CC(=O)O,,,,,15.6 µg/mL
O=C1NC(=S)S/C1=C\c1ccc(-c2ccc(N(c3ccccc3)c3ccccc3)cc2)c2ccccc12,broth dilution,ATCC43300,,,> 1000 µg/mL
CCOC(=O)c1c(N)csc1-c1cn(-c2ccccc2)nc1-c1ccc(C)cc1,broth dilution,,,,0.125 µg/mL
O=C(O)CN1C(=O)/C(=C/c2c3ccccc3c(-c3ccc(N(c4ccccc4)c4ccccc4)cc3)c3ccccc23)NC1=S,broth dilution,ATCC6538,,,> 1000 µg/mL
CC(=O)NC[C@H]1CN(c2ccc(N3CCOCC3)c(F)c2)C(=O)O1,broth dilution,ATCC6538,,,> 64 µM
CCCCCCCC(=O)Oc1c(C)c(O)c(C(=O)/C=C/c2ccccc2)c(OC)c1C,broth dilution,ATCC25923,,,> 5000 µg/mL
COc1cc(Cc2cnc(N)nc2N)cc(OC)c1OC,broth dilution,,48 h,,2 µg/mL
CCCCCOc1c(OC)cc(NC(C)CCCNC(=S)NCCCC(C)Nc2cc(OC)c(OCCCCC)c3c(CC)ccnc23)c2nccc(CC)c12.Cl.Cl (centres unmarked),,ATCC43300 MRSA,,drug-resistant strain,10 to 20 µg/mL
COc1c(C)c(OC(C)=O)c(C)c(O)c1C(=O)/C=C/c1ccccc1,broth dilution,ATCC25923,,,> 5000 µg/mL
O=C(O)CN1C(=O)/C(=C/c2c3ccccc3c(-c3ccc(N(c4ccccc4)c4ccccc4)cc3)c3ccccc23)SC1=S,broth dilution,ATCC25923,,,> 1000 µg/mL
C=CCOc1c(C)c(O)c(C(=O)/C=C/c2ccccc2)c(OC)c1C,broth dilution,ATCC25923,,,> 5000 µg/mL
O=C1NC(=S)N/C1=C\c1c2ccccc2c(-c2ccc(N(c3ccccc3)c3ccccc3)cc2)c2ccccc12,broth dilution,ATCC6538,,,> 1000 µg/mL
COc1c(C)c(OCc2ccccc2)c(C)c(O)c1C(=O)/C=C/c1ccccc1,broth dilution,ATCC25923,,,> 5000 µg/mL
N#CC(=Cc1ccccc1O)C1=NC(=O)C(=Cc2cn(-c3ccccc3)nc2-c2ccccc2)S1,broth dilution,,,,0.5 µg/mL
COc1c(C)c(OC)c2c(c1C)OC(c1ccccc1)CC2=O (centres unmarked),broth dilution,ATCC25923,,,> 5000 µg/mL
O=C1NC(=S)S/C1=C\c1ccc(-c2ccc(N(c3ccccc3)c3ccccc3)cc2)cc1,broth dilution,ATCC43300,,,> 1000 µg/mL
CN[C@H](CC(C)C)C(=O)N[C@H]1C(=O)N[C@@H](CC(N)=O)C(=O)N[C@H]2C(=O)N[C@H]3C(=O)N[C@H](C(=O)N[C@H](C(=O)O)c4cc(O)cc(O)c4-c4cc3ccc4O)[C@H](O)c3ccc(c(Cl)c3)Oc3cc2cc(c3O[C@@H]2O[C@H](CO)[C@@H](O)[C@H](O)[C@H]2O[C@H]2C[C@](C)(N)[C@H](O)[C@H](C)O2)Oc2ccc(cc2Cl)[C@H]1O,broth dilution,ATCC6538,,,1 µM
